From ChEMBL document CHEMBL4622871, “Synthesis, biological evaluation of benzothiazole derivatives bearing a 1,3,4-oxadiazole moiety as potential anti-oxidant and anti-inflammatory agents” (Bioorg Med Chem Lett, 2020)
pIC50: −log10 of the molar value. One block for each compound: values may come before it.

Columns and labels:
[1] = target: T1, Prostaglandin G/H synthase 2 (Homo sapiens) (UniProt P35354); test: Inhibition of COX2 (unknown origin) at 10 umol/l by ELISA relative to control
T1 sequence (whole entry): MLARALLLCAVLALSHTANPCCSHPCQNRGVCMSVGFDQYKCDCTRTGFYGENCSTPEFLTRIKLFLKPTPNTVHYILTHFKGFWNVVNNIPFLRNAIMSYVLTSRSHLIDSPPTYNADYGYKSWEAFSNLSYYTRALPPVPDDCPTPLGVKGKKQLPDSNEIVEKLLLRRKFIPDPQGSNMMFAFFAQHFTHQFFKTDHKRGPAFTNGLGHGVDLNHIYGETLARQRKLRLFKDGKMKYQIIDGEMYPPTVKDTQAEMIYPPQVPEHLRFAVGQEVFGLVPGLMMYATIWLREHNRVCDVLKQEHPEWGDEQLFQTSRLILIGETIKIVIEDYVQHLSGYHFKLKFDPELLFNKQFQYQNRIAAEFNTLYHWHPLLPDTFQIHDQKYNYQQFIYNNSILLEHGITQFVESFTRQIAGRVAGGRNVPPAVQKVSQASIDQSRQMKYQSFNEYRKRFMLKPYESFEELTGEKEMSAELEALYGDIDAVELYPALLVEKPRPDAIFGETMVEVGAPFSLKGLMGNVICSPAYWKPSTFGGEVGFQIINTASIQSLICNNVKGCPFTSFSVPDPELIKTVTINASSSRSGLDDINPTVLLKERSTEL

Mus musculus [2] = test: Antiinflammatory activity in para-xylene-induced mouse model of ear swelling assessed as inhibition in swelling rate at 100 mg/kg, po treated for 4 hrs followed by xylene addition relative to control; type: functional
In short: (§1)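 Mouse ear edema induced by para-xylene. A single oral dose of 100 mg/kg was given at set intervals (1, 2, 3, 4, 5 or 24 h) before xylene was applied. Each group had 5 mice. The inhibition rate (%) was taken relative to the vehicle group. Indomethacin at 100 mg/kg served as the reference.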

Mus musculus [3] = test: Antiinflammatory activity in para-xylene-induced mouse model of ear swelling assessed as inhibition in swelling rate at 100 mg/kg, po treated for 24 hrs followed by xylene addition relative to control; type: functional; in short: as §1
Mus musculus [4] = test: Antiinflammatory activity in para-xylene-induced mouse model of ear swelling assessed as inhibition in swelling rate at 100 mg/kg, po treated for 5 hrs followed by xylene addition relative to control; type: functional; in short: as §1
Mus musculus [5] = test: Antiinflammatory activity in para-xylene-induced mouse model of ear swelling assessed as inhibition in swelling rate at 100 mg/kg, po treated for 2 hrs followed by xylene addition relative to control; type: functional; in short: as §1
Mus musculus [6] = test: Antiinflammatory activity in para-xylene-induced mouse model of ear swelling assessed as inhibition in swelling rate at 100 mg/kg, po treated for 3 hrs followed by xylene addition relative to control; type: functional; in short: as §1
Mus musculus [7] = test: Antiinflammatory activity in para-xylene-induced mouse model of ear swelling assessed as inhibition in swelling rate at 25 mg/kg, po treated for 2 hrs followed by xylene addition relative to control; type: functional
In short: (§2)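 Mouse ear edema induced by para-xylene. Oral doses were 25, 50 or 100 mg/kg, given 2 h before xylene was applied. Each group had 5 mice. The inhibition rate (%) was taken relative to the vehicle group, with indomethacin as the positive control.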

Mus musculus [8] = test: Antiinflammatory activity in para-xylene-induced mouse model of ear swelling assessed as edema at 100 mg/kg, ip (reference value: 8.70 +/- 0.90 mg); type: functional
In short: (§3)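 Mouse ear swelling induced by para-xylene. Dosing was 100 mg/kg intraperitoneal with DMSO as vehicle, and the vehicle group was also given 100. Each group had 5 mice. Edema was recorded in mg as mean ± S.D., and the inhibition rate (%) was taken relative to the vehicle group. Indomethacin at 100 mg/kg served as the reference.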

Mus musculus [9] = test: Antiinflammatory activity in para-xylene-induced mouse model of ear swelling assessed as inhibition in swelling rate at 100 mg/kg, po treated for 1 hr followed by xylene addition relative to control; type: functional; in short: as §1
Mus musculus [10] = test: Antiinflammatory activity in para-xylene-induced mouse model of ear swelling assessed as inhibition in swelling rate at 100 mg/kg, ip relative to control; type: functional; in short: as §3
Mus musculus [11] = test: Antiinflammatory activity in para-xylene-induced mouse model of ear swelling assessed as inhibition in swelling rate at 50 mg/kg, po treated for 2 hrs followed by xylene addition relative to control; type: functional; in short: as §2
[12] = Antioxidant activity assessed as hydrogen peroxide scavenging activity at 100 ug/ml relative to control; type: functional
[13] = Antioxidant activity assessed as hydroxyl radical scavenging activity by spectrophotometric analysis; type: functional
In short: (§4)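 Radical scavenging by ABTS, DPPH or hydroxyl radical, read spectrophotometrically. Activity was calculated from the percentage decrease in absorbance, with resveratrol as the positive control. Values are given with the standard deviation (SD).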

[14] = Antioxidant activity assessed as ABTS radical scavenging activity by spectrophotometric analysis; type: functional; in short: as §4
[15] = Antioxidant activity assessed as DPPH radical scavenging activity by spectrophotometric analysis; type: functional; in short: as §4

- inhibition [1]: 35%
SMILES: Cc1cccc(-c2nnc(COc3ccc(/C=N/Nc4nc5ccccc5s4)cc3)o2)c1

SMILES: COc1ccc2c(c1)c(CC(=O)O)c(C)n2C(=O)c1ccc(Cl)cc1 [INDOMETHACIN]
- inhibition in vivo at 100 mg/kg (Mus musculus [2]): 30.4%
- inhibition in vivo at 100 mg/kg (Mus musculus [3]): 12.5%
- inhibition in vivo at 100 mg/kg (Mus musculus [4]): 19.2%
- inhibition in vivo at 100 mg/kg (Mus musculus [5]): 52.3 to 58.3%
- inhibition in vivo at 100 mg/kg (Mus musculus [6]): 46.1%
- inhibition in vivo at 25 mg/kg (Mus musculus [7]): 19.1%
- Activity (Mus musculus [8]): 5.15 mg
- inhibition in vivo at 100 mg/kg (Mus musculus [9]): 25.3%
- inhibition in vivo at 100 mg/kg (Mus musculus [10]): 43.6%
- inhibition in vivo at 50 mg/kg (Mus musculus [11]): 25.9%

SMILES: C/C(=N\c1ccc([N+](=O)[O-])cc1)N1N=C(c2ccc(-c3ccccc3)cc2)OC1c1ccccc1O (stereo not given)
- Activity [12]: < 51.2%

- pIC50 [13]: 0.43
- pIC50 [14]: 2.85
- pIC50 [15]: 3.00
SMILES: Oc1ccc(/C=C/c2cc(O)cc(O)c2)cc1 [RESVERATROL]
